# From PMC8905034 (Acta Pharmacologica Sinica, 2022)
# How the values were obtained:
# BRD4(1) [1] = target: T1, BRD4(1) (Homo sapiens, UniProt O60885); experiment: Thermal shift assay; format: binding
# MV4-11 cells [2] = experiment: Cell cycle analysis by flow cytometry; format: cell-based, human; conditions: MV4-11, 48 h
# How it was run: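 Cells seeded at 5 × 10^3 per well, grown 12 h, then exposed to graded test compound concentrations or DMSO for 48 h at 37 °C. Fixed overnight in 70% ethanol at 4 °C. RNase A (about 50 μg/mL final) at 37 °C for 30 min, then PI (about 65 μg/mL final) on ice in the dark for 30 min. Flow cytometry within 1 h; one-way ANOVA with Tukey's test.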
# c-Myc [3] = experiment: qRT-PCR of c-Myc mRNA in MV4-11; format: cell-based, human; conditions: MV4-11, 48 h, 1 μM, 5 μM and 10 μM vs control
# How it was run: (§1)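 Log-phase cells seeded at 5000 per well, grown 12 h, then given a range of test compound concentrations for 48 h, in triplicate wells. RNA extracted with TRIzol; reverse transcription with iScript (25 °C 5 min, 42 °C 30 min, 85 °C 5 min). EvaGreen qPCR used gene-specific primers. Expression by 2−ΔΔCt, normalised to GAPDH; one-way ANOVA with Tukey's test.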
# MV4-11 cells [4] = experiment: Apoptosis analysis by flow cytometry; format: cell-based, human; conditions: MV4-11, 1 μM, 5 μM and 10 μM vs control
# How it was run: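 Harvested cells washed in cold PBS and resuspended at 10^6/mL in 1× Annexin binding buffer. Stained with Alexa Fluor 488 Annexin V plus propidium iodide (100 μg/mL working solution) for 15 min at room temperature in the dark, then analysed by flow cytometry. Groups compared by one-way ANOVA with Tukey's test.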
# c-Myc [5] = experiment: Western blotting of c-Myc in MV4-11; format: cell-based, human; conditions: MV4-11, 48 h, Western blot
# How it was run: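 MV4-11 cells treated 48 h with several compound concentrations, then lysed 30 min on ice in RIPA with PMSF and cleared at 12,000 r/min, 4 °C. Protein quantified by BCA, run on 8% SDS-PAGE, blotted to PVDF and blocked in 5% milk/TBST. Probed with anti-c-Myc (1:1000, 4 °C overnight) and HRP anti-rabbit (1:50000, 1 h), then ECL. Densitometry relative to GAPDH; ANOVA/Tukey.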
# CDK6 = experiment: qRT-PCR of CDK6 mRNA in MV4-11; format: cell-based, human; conditions: MV4-11, 48 h, 1 μM, 5 μM and 10 μM vs control
# How it was run: as §1
# BRD4(1) [6] = target: T1, BRD4(1); experiment: Alphascreen assay against BRD4; format: biochemical
smiles,measurement,setting,value
"CCc1noc2cc(OC)c(NS(=O)(=O)c3ccccc3)cc12 [Compound 11d, N-(3-Ethyl-6-methoxybenzo[d]isoxazol-5-yl)benzenesulfonamide]","binding activity to BRD4 (TSA), in words",BRD4(1) [1],moderate activity
"CCc1noc2cc(OC)c(NS(=O)(=O)c3cccs3)cc12 [Compound 11y, N-(3-Ethyl-6-methoxybenzo[d]isoxazol-5-yl)thiophene-2-sulfonamide]","binding activity to BRD4 (TSA), in words",BRD4(1) [1],good binding activities
"CCc1noc2cc(OC)c(NS(=O)(=O)c3cccnc3)cc12 [Compound 11z, N-(3-Ethyl-6-methoxybenzo[d]isoxazol-5-yl)pyridine-3-sulfonamide]","binding activity to BRD4 (TSA), in words",BRD4(1) [1],good binding activities
"CCc1noc2cc(OC)c(NS(=O)(=O)c3ccc(OC)cc3)cc12 [Compound 11r, N-(3-Ethyl-6-methoxybenzo[d]isoxazol-5-yl)-4-methoxybenzenesulfonamide]","cell cycle arrest, in words",MV4-11 cells [2],induce cell cycle arrest in G0/G1 phase in a dose-dependent manner
same,mRNA expression of c-Myc,c-Myc [3],decreased significantly
same,"apoptosis rate, in words",MV4-11 cells [4],significantly increased
same,c-Myc expression at the protein level,c-Myc [5],remarkable dose-dependent decrease
same,mRNA expression of CDK6,CDK6,decreased significantly
"CCc1noc2cc(OC)c(NS(=O)(=O)c3ccccc3OC)cc12 [Compound 11h, N-(3-Ethyl-6-methoxybenzo[d]isoxazol-5-yl)-2-methoxybenzenesulfonamide]",IC50,BRD4(1) [6],94 nM
"CCc1noc2cc(OC)c(NS(=O)(=O)CC)cc12 [Compound 11a, N-(3-Ethyl-6-methoxybenzo[d]isoxazol-5-yl)ethanesulfonamide]","binding activity to BRD4 (TSA), in words",BRD4(1) [1],moderate binding activity
